The values that follow come from ChEMBL document CHEMBL3877264, “Quinolidene-rhodanine conjugates: Facile synthesis and biological evaluation” (Eur J Med Chem, 2017).

The nature of data set [1]: Cytotoxicity against human A549 cells measured after 48 hrs by MTT assay. The format is toxicity, cell-based.
Data set [2] concerns Escherichia coli. As to the kind of experiment: Growth inhibition of Escherichia coli NCIM 2688 at 10 ug/ml measured after 8 hrs relative to control. The format is functional. As to conditions: NCIM 2688, 8 h, read-out: GI. The method, boiled down: (§1)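 Bacteria grown in LB at 37 °C and 180 rpm to OD 1. Compounds added to wells, then 0.1% inoculum of 1 OD culture (620 nm). Growth read as OD at 620 nm after 8 h for gram-negative and after 12 h for gram-positive strains.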

The subject of data set [3] is Mycobacterium tuberculosis. In words: Growth inhibition of Mycobacterium tuberculosis H37Ra ATCC 25177 at active stage measured after 8 days by XTT dye based two fold dilution method. The format is functional. As to conditions: H37Ra ATCC 25177, 192 h. The method, boiled down:
(§2)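 MTB H37Ra was grown in Dubos medium, then exposed in Mycobacterium pheli minimal medium (pH 6.6) to compounds dissolved in DMSO. The assay ended on day 8 (active) or day 12 (dormant). Viable cells were measured by XTT reduction menadione assay at 470 nm, blank-corrected, relative to vehicle control. Triplicates were expressed as mean ± SD. MIC came from dose-response curves.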

Data set [4] deals with Bacillus subtilis. In words: Growth inhibition of Bacillus subtilis NCIM 2079 at 30 ug/ml measured after 12 hrs relative to control. The following applies: NCIM 2079, 12 h, read-out: GI. The format is functional. A digest of the protocol:
as §1

Data set [5] concerns Mycobacterium tuberculosis. In words: Growth inhibition of Mycobacterium bovis BCG ATCC 35743 at active stage at 6.25 ug/ml measured after 8 days by nitrate reductase dye based two fold dilution method relative to control. The format is functional. The following applies: BCG str. ATCC 35743, 192 h, read-out: GI. The method, boiled down: (§3)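 M. bovis BCG was grown in Dubos medium and assayed in Mycobacterium pheli minimal medium (pH 6.6), with compounds from DMSO stocks. Incubation lasted 8 days for active and 12 days for dormant cultures. Viability was read by nitrate reductase at 540 nm against cell-free blanks, with vehicle set as 100% growth. Primary screen was at 30, 10 and 3 µg/ml, in triplicate, mean ± SD. MIC was taken from dose-response curves.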

In data set [6] the test system is Mycobacterium tuberculosis. As to the kind of experiment: Growth inhibition of Mycobacterium bovis BCG ATCC 35743 at dormant stage at 6.25 ug/ml measured after 12 days by nitrate reductase dye based two fold dilution method relative to control. As to conditions: BCG str. ATCC 35743, 288 h, read-out: GI. The format is functional. The method, boiled down: as §3
For data set [7], the system named is Mycobacterium tuberculosis. As to the kind of experiment: Growth inhibition of Mycobacterium bovis BCG ATCC 35743 at dormant stage at 25 ug/ml measured after 12 days by nitrate reductase dye based two fold dilution method relative to control. The format is functional. The following applies: BCG str. ATCC 35743, 288 h, read-out: GI. The method, boiled down: as §3

In another data set the test system is Aspergillus niger. In words: Antifungal activity against Aspergillus niger NCIM 1196 by standard agar method. The format is functional. A digest of the protocol:
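MICs determined by standard agar method; DMSO as solvent control.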

In data set [8] the test system is Mycobacterium tuberculosis. As to the kind of experiment: Growth inhibition of Mycobacterium tuberculosis H37Ra ATCC 25177 at dormant stage at 0.78 ug/ml measured after 12 days by XTT dye based two fold dilution method relative to control. The following applies: H37Ra ATCC 25177, 288 h, read-out: GI. The format is functional. A digest of the protocol:
as §2

Data set [9] has as its system Pseudomonas fluorescens. As to the kind of experiment: Growth inhibition of Pseudomonas fluorescens NCIM 2036 at 30 ug/ml measured after 8 hrs relative to control. The format is functional. As to conditions: NCIM 2036, 8 h, read-out: GI. A digest of the protocol: as §1
In data set [10] the test system is Mycobacterium tuberculosis. As to the kind of experiment: Growth inhibition of Mycobacterium bovis BCG ATCC 35743 at dormant stage at 0.78 ug/ml measured after 12 days by nitrate reductase dye based two fold dilution method relative to control. The format is functional. As to conditions: BCG str. ATCC 35743, 288 h, read-out: GI. The method, boiled down:
as §3

In data set [11] the test system is Mycobacterium tuberculosis. As to the kind of experiment: Growth inhibition of Mycobacterium tuberculosis H37Ra ATCC 25177 at dormant stage at 3.13 ug/ml measured after 12 days by XTT dye based two fold dilution method relative to control. The format is functional. As to conditions: H37Ra ATCC 25177, 288 h, read-out: GI. The method, boiled down:
as §2

Data set [12] relates to Mycobacterium tuberculosis. In words: Growth inhibition of Mycobacterium tuberculosis H37Ra ATCC 25177 at dormant stage at 50 ug/ml measured after 12 days by XTT dye based two fold dilution method relative to control. The format is functional. The following applies: H37Ra ATCC 25177, 288 h, read-out: GI. A digest of the protocol:
as §2

The subject of data set [13] is Mycobacterium tuberculosis. As to the kind of experiment: Growth inhibition of Mycobacterium bovis BCG ATCC 35743 at active stage at 12.5 ug/ml measured after 8 days by nitrate reductase dye based two fold dilution method relative to control. As to conditions: BCG str. ATCC 35743, 192 h, read-out: GI. The format is functional.
Data set [14] has as its system Pseudomonas fluorescens. In words: Growth inhibition of Pseudomonas fluorescens NCIM 2036 at 3 ug/ml measured after 8 hrs relative to control. The format is functional. The following applies: NCIM 2036, 8 h, read-out: GI. A digest of the protocol:
as §1

Data set [15] deals with Mycobacterium tuberculosis. In words: Growth inhibition of Mycobacterium bovis BCG ATCC 35743 at dormant stage at 100 ug/ml measured after 12 days by nitrate reductase dye based two fold dilution method relative to control. The format is functional. The following applies: BCG str. ATCC 35743, 288 h, read-out: GI. The method, boiled down:
as §3

Data set [16] has as its system Bacillus subtilis. As to the kind of experiment: Growth inhibition of Bacillus subtilis NCIM 2079 at 3 ug/ml measured after 12 hrs relative to control. As to conditions: NCIM 2079, 12 h, read-out: GI. The format is functional. The method, boiled down: as §1
Data set [17] concerns Pseudomonas fluorescens. In words: Growth inhibition of Pseudomonas fluorescens NCIM 2036 at 10 ug/ml measured after 8 hrs relative to control. The format is functional. As to conditions: NCIM 2036, 8 h, read-out: GI. The method, boiled down:
as §1

Data set [18] relates to Mycobacterium tuberculosis. As to the kind of experiment: Growth inhibition of Mycobacterium tuberculosis H37Ra ATCC 25177 at dormant stage at 6.25 ug/ml measured after 12 days by XTT dye based two fold dilution method relative to control. The format is functional. The following applies: H37Ra ATCC 25177, 288 h, read-out: GI. A digest of the protocol:
as §2

The subject of data set [19] is Escherichia coli. As to the kind of experiment: Growth inhibition of Escherichia coli NCIM 2688 at 3 ug/ml measured after 8 hrs relative to control. The format is functional. The following applies: NCIM 2688, 8 h, read-out: GI. A digest of the protocol: as §1
The test system of another data set is Staphylococcus aureus. In words: Antibacterial activity against of Staphylococcus aureus NCIM 2010 measured after 12 hrs. The format is functional. As to conditions: NCIM 2010, 12 h. The method, boiled down:
as §1

≈ marks a conversion by molar mass, not a printed value.

With `COc1ccc2cc(/C=C3\SC(=S)NC3=O)c(Cl)nc2c1`, the GI50 at 48 h in [1] was more than 100 µg/mL. Moreover, the inhibition of growth at 10 µg/mL was 39.4% with Escherichia coli [2] and 43.5% in the data set with Pseudomonas fluorescens [17]. In data set [3], this compound yielded an IC50 of 5.7 µg/mL (≈ 16.9 µM). The compound also came in with an IC90 in data set [3] of 21.1 µg/mL (≈ 62.6 µM). Besides, the inhibition of growth at 30 µg/mL in the data set with Bacillus subtilis [4] turned out to be 8.36%; in the data set on Pseudomonas fluorescens [9], 46.2%. For the same compound, the inhibition of growth at 6.25 µg/mL came to 96.6% in data set [5], 94% in [6] and 23.2% in data set [18]. In addition, the inhibition of growth at 25 µg/mL in [7] came to 99.8%. Besides, the minimal inhibitory concentration (MIC) in the data set on Aspergillus niger was 75 µg/mL (≈ 223 µM); in the data set on Staphylococcus aureus, more than 30 µg/mL. Besides, the inhibition of growth at 0.78 µg/mL is -29.8% in data set [8] and -50.5% in [10]. In addition, the inhibition of growth at 3.13 µg/mL in data set [11] is 36.4%. For the same compound, in [12], the inhibition of growth at 50 µg/mL came out at 104%. Also, in data set [13], the inhibition of growth at 12.5 µg/mL stood at 98.9%. Besides, the inhibition of growth at 3 µg/mL with Pseudomonas fluorescens [14] was 0.629%; in the data set with Bacillus subtilis [16], -4.12%; in the data set on Escherichia coli [19], 26.4%. Moreover, the inhibition of growth at 100 µg/mL in data set [15] amounted to 99%.

In data set [1], `COc1ccc2nc(Cl)c(/C=C3\SC(=S)NC3=O)cc2c1` displayed a GI50 at 48 h of more than 100 µg/mL. In addition, the inhibition of growth at 10 µg/mL in the data set with Escherichia coli [2] is -36.1%; with Pseudomonas fluorescens [17], 81.8%. In addition, the IC50 in data set [3] turned out to be 6.9 µg/mL (≈ 20.5 µM). Moreover, in data set [3], it took 14.3 µg/mL (≈ 42.5 µM) to reach the 90% level (IC90). Further, the inhibition of growth at 30 µg/mL with Bacillus subtilis [4] came to 21.2%; in the data set with Pseudomonas fluorescens [9], 70.9%. In addition, the inhibition of growth at 6.25 µg/mL in [5] was determined as 95.7%; in data set [6], 89.9%; in data set [18], 27.4%. In addition, in [7], the inhibition of growth at 25 µg/mL came out at 81.6%. Further, the MIC in the data set on Aspergillus niger is 150 µg/mL (≈ 445 µM); in the data set on Staphylococcus aureus it was 7.86 µg/mL (≈ 23.3 µM). Besides, the inhibition of growth at 0.78 µg/mL in data set [8] was -36%; in data set [10] it was -31.1%. Also, the inhibition of growth at 3.13 µg/mL in data set [11] is 4.7%. The inhibition of growth at 50 µg/mL in [12] came to 90.5%. Further, the inhibition of growth at 12.5 µg/mL in data set [13] was found to be 96%. For the same compound, the inhibition of growth at 3 µg/mL in the data set with Pseudomonas fluorescens [14] came to 76.2%; in the data set on Bacillus subtilis [16] it was 1.79%; in the data set with Escherichia coli [19], 3.11%. Also, the inhibition of growth at 100 µg/mL in data set [15] is 97.7%.

In [1], `CCOc1ccc2nc(Cl)c(/C=C3\SC(=S)NC3=O)cc2c1` yielded a 50% growth inhibitory concentration (GI50) at 48 h of more than 100 µg/mL. In addition, the inhibition of growth at 10 µg/mL in the data set with Escherichia coli [2] was 77.2%; in the data set on Pseudomonas fluorescens [17], 41%. This compound yielded an IC50 in data set [3] of 1.9 µg/mL (≈ 5.42 µM). It took 2.8 µg/mL (≈ 7.98 µM) to reach the 90% level in [3] (IC90). Besides, the inhibition of growth at 30 µg/mL was found to be 98.5% in the data set on Bacillus subtilis [4] and 76% with Pseudomonas fluorescens [9]. Besides, the inhibition of growth at 6.25 µg/mL worked out at 101% in data set [5], 101% in [6] and 102% in data set [18]. The inhibition of growth at 25 µg/mL in data set [7] stood at 100%. For the same compound, the MIC in the data set with Aspergillus niger is 25 µg/mL (≈ 71.3 µM); in the data set with Staphylococcus aureus it was more than 30 µg/mL. The inhibition of growth at 0.78 µg/mL in data set [8] is -39.5%; in data set [10], -57%. In addition, the inhibition of growth at 3.13 µg/mL in [11] stood at 71.7%. For the same compound, in data set [12], the inhibition of growth at 50 µg/mL came to 93%. For the same compound, the inhibition of growth at 12.5 µg/mL in [13] worked out at 98.2%. Also, the inhibition of growth at 3 µg/mL with Pseudomonas fluorescens [14] is 50.2%; in the data set on Bacillus subtilis [16], -34%; in the data set with Escherichia coli [19], 64.7%. Moreover, the inhibition of growth at 100 µg/mL in data set [15] amounted to 99.5%.
